Compound activity as filed in PubChem BioAssay.
Sampled rows, rich in hits. Any-hit rate of the full collection: about 5.8%.
KCC2 mod: KCC2 (human) Cl- transport modulation | AID 1456 | KCC2 cells, thallium flux FluoZin-2 fluorescence | 190,000 compounds, 2.2% hits | B-score of Tl+ flux slope (higher = more flux/activation; lower = inhibition) at 10 µM | Q9H2X9;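 active = thallium flux slope and its plate-corrected score both differing from the plate sample mean at a set confidence after two filtering rounds, in either direction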;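 note: slope of fluorescence scaled to starting intensity during 10 to 20 s after thallium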
Target sequence (Q9H2X9 whole entry, looked up): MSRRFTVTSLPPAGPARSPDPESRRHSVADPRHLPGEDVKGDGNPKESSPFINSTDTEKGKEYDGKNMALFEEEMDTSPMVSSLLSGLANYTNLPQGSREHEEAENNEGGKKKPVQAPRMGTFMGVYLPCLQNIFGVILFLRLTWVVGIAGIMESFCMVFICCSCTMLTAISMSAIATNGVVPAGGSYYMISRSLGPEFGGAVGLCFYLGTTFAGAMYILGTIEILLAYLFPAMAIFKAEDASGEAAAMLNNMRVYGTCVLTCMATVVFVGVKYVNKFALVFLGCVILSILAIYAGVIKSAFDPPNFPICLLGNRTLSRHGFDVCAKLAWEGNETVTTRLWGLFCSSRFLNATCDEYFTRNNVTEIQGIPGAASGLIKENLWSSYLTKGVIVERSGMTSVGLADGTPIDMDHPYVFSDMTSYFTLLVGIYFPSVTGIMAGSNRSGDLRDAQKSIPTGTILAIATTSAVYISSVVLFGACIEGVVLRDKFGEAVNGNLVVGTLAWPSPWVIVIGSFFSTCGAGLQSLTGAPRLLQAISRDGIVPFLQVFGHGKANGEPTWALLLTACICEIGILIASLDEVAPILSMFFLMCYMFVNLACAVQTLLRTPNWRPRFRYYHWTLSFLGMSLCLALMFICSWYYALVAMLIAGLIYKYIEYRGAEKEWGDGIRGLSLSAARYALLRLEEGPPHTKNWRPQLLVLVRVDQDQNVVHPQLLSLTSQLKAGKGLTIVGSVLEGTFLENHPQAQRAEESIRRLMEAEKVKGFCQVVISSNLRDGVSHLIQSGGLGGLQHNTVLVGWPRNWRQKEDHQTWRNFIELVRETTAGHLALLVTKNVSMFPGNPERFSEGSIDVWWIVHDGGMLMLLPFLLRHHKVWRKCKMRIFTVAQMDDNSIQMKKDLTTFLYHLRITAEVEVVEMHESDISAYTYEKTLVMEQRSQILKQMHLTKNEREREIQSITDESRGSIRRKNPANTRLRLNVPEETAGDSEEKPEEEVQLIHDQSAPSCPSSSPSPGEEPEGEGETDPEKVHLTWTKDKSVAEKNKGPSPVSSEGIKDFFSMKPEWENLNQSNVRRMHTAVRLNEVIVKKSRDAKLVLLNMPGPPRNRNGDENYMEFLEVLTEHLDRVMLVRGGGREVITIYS
14-3-3 Bad PPI: disrupts binding of bovine 14-3-3 zeta to phospho-Bad peptide | P63103 | TR-FRET 14-3-3zeta/Dy647-pBad peptide displacement, 1 h | inhibition, % at 21.7 µM | 220,000 compounds, 0.71% hits;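 active = inhibition above about 70%, limit read from the data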;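 note: 0% = full 14-3-3 plus peptide FRET controls and 100% = background without 14-3-3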
WT yeast gro inh: growth inhibition of WT yeast, mitochondrial fusion screen. mitochondrial fusion phenotypic screen, WT strain. inhibition, % at 10 µM. 190,000 compounds, 2.1% hits. AID 1362; in the data active = inhibition above about 58%; tested in S. cerevisiae
RBBP9 inh: human RBBP9 hydrolase inhibition; O75884; 220,000 compounds, 0.2% hits; inhibition, % at 7.94 µM; recombinant RBBP9, FP-Rh probe fluorescence polarization; AID 1515;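 active = inhibition above the campaign mean of all tested compounds plus 3 SD, cut at about 14% in these data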;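 note: plate controls were DMSO wells with RBBP9 for no effect and wells lacking RBBP9 protein for full effect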
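Assay system: recombinant human RBBP9; Reagent: Serine-hydrolase probe FP-Rh, 375 nM pre-mixing; Doses: 7.94 µM single dose, 0.794% DMSO; Incubation: 30 min then 45 min, 25 °C; Detection: fluorescence polarization (mP), excitation 525 nm, emission 598 nm; Evaluation: percent inhibition from mP, scaled between DMSO and no-protein wells.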
ROMK primary: modulates human ROMK potassium channel activity | P48048 | Tet-inducible ROMK, thallium flux fluorescence; actives lie on both sides | B-score at 10 µM | 130,000 compounds, 2% hits | AID 1918;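 active = signal ratio slope over the read window, or its plate-corrected B-score, at least 3 SD from the plate mean, either direction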;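 note: B-score of the F/F0 ratio slope over 7 to 12 s after thallium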
NCF1 inh: inhibitors of human p47phox binding; p47phox/p22phox peptide binding, fluorescence polarization, 2 h; inhibition, % at 24.7 µM; 220,000 compounds, 0.53% hits; AID 1274;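 active = inhibition above about 30%, limit read from the data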;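 note: 0% = p47phox with labelled peptide and 100% = labelled peptide alone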
KCC2 sec1: KCC2 (human) modulation, secondary assay. shares compounds with KCC2 mod. HEK293-KCC2, thallium flux, FluoZin2 fluorescence; active compounds read high. normalised thallium flux (F/F0 slope) at 10 µM. 3,700 compounds, 15% hits;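 active = thallium flux slope above the same plate's solvent-only control mean plus 3 SD; inconclusive = the two replicate wells disagree; inactive = no significant difference from solvent-only control wells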
KCC2 bumet counter: thallium flux despite bumetanide block in KCC2 cells, secondary assay 3; shares compounds with KCC2 mod; HEK293-KCC2 + bumetanide/ouabain, thallium flux FluoZin2; active compounds read high; normalized thallium flux at 10 µM; 3,700 compounds, 49% hits; AID 1714;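 active = thallium entry rate above the same plate's blocked-transporter control wells by more than 3 SD; inconclusive = the two repeat wells disagree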;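 note: raw slope of fluorescence over initial fluorescence between 10 and 20 s after thallium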
KCC2 sec2: KCC2 (human) modulation, second secondary assay; shares compounds with KCC2 mod; HEK293-KCC2, thallium flux FluoZin2 fluorescence; actives lie on both sides; F/F0 rise rate, 10–20 s post-thallium; normalized thallium flux at 10 µM; 3,700 compounds, 23% hits; AID 1715;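 active = thallium flux slope more than 3 SD above or below the plate's solvent-only control mean, mostly below; inconclusive = the two repeat wells disagreed; inactive = no significant shift from solvent-only controls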;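 note: raw slope with 0.1% DMSO as baseline and bumetanide as block control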
HEK293 Tl flux: counter-screen for KCC2 modulators: effect in parental HEK293 cells; thallium flux rate (normalised fluorescence) at 10 µM; 3,700 compounds, 46% hits; shares compounds with KCC2 mod; thallium flux FluoZin2, ouabain; baseline-ratio fluorescence slope, 10–20 s after thallium;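 active = thallium flux rate significantly above the same plate's solvent-only control wells, beyond their mean plus 3 SD; inconclusive = the two replicate wells gave conflicting results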
KCC2 retest ouab: modulates human KCC2 on retest with ouabain | shares compounds with KCC2 mod | HEK293-KCC2, thallium flux FluoZin2 fluorescence; bidirectional: low = inhibitor, high = activator | raw Tl+ flux slope (below DMSO = inhibition, above = activation) at 10 µM | 3,700 compounds, 48% hits | AID 1717;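 active = thallium flux slope beyond 3 SD from same-plate DMSO control mean in most replicates, usually higher, sometimes lower; inconclusive = repeat tests gave conflicting results; inactive = no significant difference from controls in most replicates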;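 note: slope of initial-normalized fluorescence between seconds 10 and 20 after thallium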
HEK293 Tl flux2: counter-screen for KCC2 modulators: effect in parental HEK293 cells | 3,700 compounds, 33% hits | thallium flux slope at 10 µM | AID 1718 | shares compounds with KCC2 mod | thallium flux FluoZin-2 fluorescence slope;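 active = thallium flux slope above the same plate's solvent-control mean plus 3 SD in both duplicate wells; inconclusive = duplicate wells that disagreed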;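 note: run without ouabain in cells lacking the KCC2 cotransporter; slope of fluorescence scaled to its starting value between 10 and 20 s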
* marks the source's active call; other numbers are inactive results; ? = inconclusive; / = no result shown.

SMILES	KCC2 mod	14-3-3 Bad PPI	WT yeast gro inh	RBBP9 inh	ROMK primary	NCF1 inh	KCC2 sec1	KCC2 bumet counter	KCC2 sec2	HEK293 Tl flux	KCC2 retest ouab	HEK293 Tl flux2
O=S1(=O)CCN2C(=N1)Sc1c2ccc2c1CCCC2	7.72*	-2.1	-7.9	-1.2	/	-0.1	0.00975	0.00526	0.0326	0.00721	0.0223	0.0101
Cc1ccc(C)c(NC(=S)N/N=C2/CCCCc3ccccc32)c1	9.62*	-2.2	56.0	2.9	0.162	-18.5	0.00638	0.0355*	0.0466*	0.0374*	0.0375*	0.0384*
COc1ccc(Nc2nccc(N(C)C)c2C#N)cc1	0.00543	0.0	6.5	-11.6	0.64	-7.5	/	/	/	/	/	/
S=C(NCc1ccco1)Nc1ccccc1	-1.58	-9.0	9.2	10.7	/	-6.0	/	/	/	/	/	/
CC(=O)N1N=C(c2ccccc2)OC1(C)CC(=O)Nc1ccccc1 (stereo unspecified)	-0.0454	-1.6	-0.6	-11.1	/	-9.6	/	/	/	/	/	/
O=C(NC(=S)Nc1nc(-c2cccc([N+](=O)[O-])c2)cs1)c1cc(Cl)ccc1Cl	6.07*	-6.2	19.8	2.8	0.00847	3.5	0.00966	0.0106*	0.0316	0.00881*	0.027*	0.0104*
CN(C)CCNC(=O)c1ccc(Cl)s1	7.33*	9.8	-15.4	6.2	/	1.6	0.00989	0.00673	0.0318	0.00744	0.0501	?
CC(=O)c1ccc(NC(=S)NC(C)CCc2ccccc2)cc1 (stereo unspecified)	-0.65	-1.0	34.8	1.7	-0.164	/	/	/	/	/	/	/
CN(C)c1cc(Cl)c2nonc2c1N	0.89	-5.9	/	-3.7	/	8.8	/	/	/	/	/	/
CCOC(=O)C1CCCN(C/C(O)=C(\C#N)c2nc(-c3ccc(Cl)cc3)cs2)C1 (stereo unspecified)	-3.47*	1.5	-1.9	-7.0	/	-20.3	0.00837	0.00473	0.0244*	0.00733	0.0178*	0.0103
S=c1nc(Cc2ccc(Cl)cc2)[nH]c2ccccc12	66.6*	-6.9	5.5	-4.1	1.3	1.3	0.0529*	0.153*	0.0437*	0.0985*	0.0848*	0.0435*
Cc1ccc(-n2ncc3c(SCC(=O)NNC(=O)c4ccco4)ncnc32)cc1	37*	1.5	-5.9	0.3	/	-8.3	?	0.0407*	?	0.0347*	0.0349*	0.0321*
COc1cccc(-c2nc(N3CCN(C)CC3)c3ccccc3n2)c1O	-0.233	-1.9	/	-4.0	-1.18	-5.9	/	/	/	/	/	/
Cc1noc(C)c1CSCc1ccc(Cl)cc1	-2.53	-15.0	10.2	5.7	/	-9.6	/	/	/	/	/	/
CCOc1ccc(C(=O)CC(NCc2cccs2)C(=O)O)cc1 (stereo unspecified)	0.792	-4.9	-6.4	2.3	0.601	-9.6	/	/	/	/	/	/
O=C(C1CC(c2ccccc2O)=NO1)N1CCc2ccccc2C1 (stereo unspecified)	-3.22*	-4.3	25.2	-5.4	-1.7	-3.5	0.00677	0.00533	?	0.008	0.0177	0.0107
N#C/C(=N\Nc1ccccc1Cl)C(=O)c1ccccc1	-4.36*	62.9	5.8	-4.8	/	-3.7	0.0065	0.00483	0.0298	?	0.0155*	0.00989
CC1=CC(=O)N(c2ccn(C)n2)C1=O	-0.0495	-6.1	/	1.9	/	4.3	/	/	/	/	/	/
C=CCNC(=S)NC(=O)c1ccc(C)c(Br)c1	40*	6.8	51.0	-9.0	0.81	-4.0	0.0185*	0.0925*	0.041	?	0.0641*	0.0215*
COc1ccc(CNC(=O)c2csc(Cc3ccc(Cl)cc3)n2)cc1	/	-4.7	31.6	-4.0	/	-16.3	0.00594	?	0.0249*	?	0.0152*	0.00964
N#Cc1nc(Cc2cccc3ccccc23)oc1N1CCOCC1	-6.01*	3.9	/	-7.5	/	-6.8	0.00684	0.00437	0.0219*	0.00746	0.0115*	0.0101
C=CCNc1oc(Cc2cccc3ccccc23)nc1C#N	-4.62*	10.3	3.7	-12.3	/	-26.3	0.00605	0.00481	0.0234*	0.00688	?	0.00964
CC1(C)CC(=O)C2=C(C1)Oc1ncn(Cc3ccco3)c(=N)c1C2c1ccccc1 (stereo unspecified)	-0.00692	-4.3	-9.8	-7.0	-3.29	-12.2	/	/	/	/	/	/
CC(C)c1nnc(NC(=O)c2c(O)c3cccc4c3n(c2=O)CCC4)s1	/	13.0	6.1	-0.7	0.0433	-13.6	0.0076	0.00899*	0.0273	0.00626	0.0166*	0.00934
CCCc1nc2ccccc2n1CCOc1ccccc1	-2.08	8.8	/	-4.5	/	-16.0	/	/	/	/	/	/
SMILES	KCC2 mod	14-3-3 Bad PPI	WT yeast gro inh	RBBP9 inh	ROMK primary	NCF1 inh	KCC2 sec1	KCC2 bumet counter	KCC2 sec2	HEK293 Tl flux	KCC2 retest ouab	HEK293 Tl flux2
Cc1c(-c2ccn[nH]2)cc(NC(=O)c2ccc(Cl)cc2)c(=O)n1N	-0.251	-15.9	-7.2	-6.5	0.131	-8.8	/	/	/	/	/	/
Cn1c(=O)c2c(ncn2CC(=O)N/N=C/C=C\c2ccccc2[N+](=O)[O-])n(C)c1=O	0.0347	-9.5	/	2.0	/	-3.5	/	/	/	/	/	/
O=C1OCc2cccc([N+](=O)[O-])c21	0.342	2.9	-2.8	-2.1	0.00367	3.3	/	/	/	/	/	/
Cc1nn(-c2cc(C(F)(F)F)ccc2Cl)c2nc(C(Cl)(Cl)Cl)[nH]c(=O)c12	50.3*	1.9	/	-9.2	/	1.4	0.00577	0.061*	0.0483*	0.0356*	0.0483*	0.0343*
CC(=O)N1N=C2c3ccccc3CCC2C1c1ccc(F)cc1 (stereo unspecified)	-3.58*	-11.4	/	-4.7	/	-5.8	0.00754	0.00527	0.034	?	0.0162*	0.0104
O=C(Nc1ccc(F)cc1)Nc1nnc(-c2ccco2)s1	-0.282	-7.0	-5.4	-0.3	0.688	-17.1	/	/	/	/	/	/
CN(C)CCOC(=O)NCC12CC3CC(CC(C3)C1)C2	0.481	5.0	/	1.4	/	-10.1	/	/	/	/	/	/
CC1(C)Cc2cccc(OCC(=O)OCC(=O)Nc3cccc(S(N)(=O)=O)c3)c2O1	-0.0983	3.3	/	4.7	/	-7.2	/	/	/	/	/	/
